ChEMBL document CHEMBL1255269 (Antimicrob Agents Chemother, 2008)
Active and inactive are the calls of the source. The rule behind the calls is not given here.

Experiments:
[1] = Cmax in pigeon at 30 mg/kg, po by naive pooling approach; type: ADME, organism-based; design: dose 30 mg/kg, route oral; conditions: columba livia, in vivo
Method in brief: (§1)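 Crossover design, one week apart, 24 homing pigeons. […] Blood taken at 0.25–8 h, six samples per time point; plasma assayed by HPLC-UV (linear 0.05–20 μg/ml). Data fitted by naive pooling, iv biexponential and oral triexponential two-compartment models, plus nonlinear mixed-effects modelling; F derived from mean AUC0–∞.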

[2] = Plasma protein binding in pigeon at 10 ug/ml; type: ADME, cell-free; conditions: columba livia, read-out: PPB (converted)
Method in brief: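 Ultrafiltration through a 30K membrane, free drug in the ultrafiltrate measured by HPLC. Bound drug taken as total minus free.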

[3] = Oral bioavailability in pigeon at 30 mg/kg, po by naive pooling approach; type: ADME, organism-based; conditions: columba livia, in vivo; method in brief: as §1
[4] = Mean residence time in pigeon at 30 mg/kg, iv by naive pooling approach; type: ADME, organism-based; design: dose 30 mg/kg, route intravenous; conditions: columba livia, in vivo, read-out: Time; method in brief: as §1
in vivo [5] = conditions: columba livia, plasma, po, 30 mg/kg
in vivo [6] = conditions: columba livia, plasma, po, 30 mg/kg; remark: listed apart in the source
in vivo [7] = conditions: columba livia, plasma, iv, 30 mg/kg
[8] = Oral bioavailability in pigeon at 30 mg/kg, po; type: ADME, organism-based; conditions: columba livia, in vivo; method in brief: as §1
Salmonella typhimurium [9] = test: Antimicrobial activity against Salmonella enterica subsp. enterica serovar Typhimurium PT99/DAB69 at 2 ug/ml after 16 hrs; type: functional
Method in brief: (§2)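 Killing curve in Mueller-Hinton broth inoculated with 5 × 10^5 CFU of the strain (grown in LB, 37°C, 16 h, static). […] Tenfold dilutions plated onto Mueller-Hinton agar at several time points after inoculation; the decrease in log10 CFU is read at 16 h.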

in vivo [10] = conditions: columba livia, plasma, iv, 30 mg/kg; remark: listed apart in the source
[11] = Volume of distribution in pigeon at 30 mg/kg, iv by naive pooling approach; type: ADME, organism-based; design: dose 30 mg/kg, route intravenous; conditions: columba livia, in vivo; method in brief: as §1
Salmonella typhimurium [12] = test: Antimicrobial activity against Salmonella enterica subsp. enterica serovar Typhimurium PT99/DAB69 in pigeon spleen assessed as decrease in bacterial count relative to untreated control; type: functional, organism-based
Method in brief: (§3)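 Homing pigeons, 10 per group, housed individually. Crop inoculation with 10^8 CFU in 1 ml PBS. […] Tissue CFU per gram counted by plating tenfold dilutions on brilliant green agar, with enrichment in buffered peptone water and tetrathionate broth if direct plating was negative.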

[13] = Half life at beta phase in pigeon at 30 mg/kg, iv by naive pooling approach; type: ADME, organism-based; design: dose 30 mg/kg, route intravenous; conditions: columba livia, in vivo; method in brief: as §1
[14] = Tmax in pigeon at 30 mg/kg, po by naive pooling approach; type: ADME, organism-based; design: dose 30 mg/kg, route oral; conditions: columba livia, in vivo; method in brief: as §1
Salmonella typhimurium [15] = test: Antimicrobial activity against Salmonella enterica subsp. enterica serovar Typhimurium PT99/DAB69 at 4 ug/ml after 16 hrs; type: functional; method in brief: as §2
Columba livia = test: Drug uptake in Salmonella enterica subsp. enterica serovar Typhimurium PT99/DAB69 infected pigeon at 26 to 45 mg/kg; type: ADME, organism-based; design: dose 26-45 mg/kg; conditions: in vivo
[16] = Volume of distribution in central compartment in pigeon at 30 mg/kg, iv; type: ADME, organism-based; design: dose 30 mg/kg, route intravenous; conditions: columba livia, in vivo; method in brief: as §1
[17] = Half life at beta phase in pigeon at 30 mg/kg, po by naive pooling approach; type: ADME, organism-based; design: dose 30 mg/kg, route oral; conditions: columba livia, in vivo; method in brief: as §1
Salmonella typhimurium [18] = test: Antimicrobial activity against Salmonella enterica subsp. enterica serovar Typhimurium PT99/DAB69 in pigeon kidney assessed as decrease in bacterial count relative to untreated control; type: functional, organism-based; method in brief: as §3

`CS(=O)(=O)c1ccc([C@@H](O)[C@@H](CF)NC(=O)C(Cl)Cl)cc1` [FLORFENICOL] gave a Cmax [1] of 5100 ng/mL, a fraction unbound at 10 ug/ml [2] of 0.288 and a bioavailability [3] of 58.5%. For the same compound, the MRT [4] was 1.43 h, the AUC(0-inf) (in vivo [5]) was 12500 ng·h/mL and the AUC(0-inf) (in vivo [6]) was 13100 ng·h/mL. The AUC(0-inf) (in vivo [7]) was 22700 ng·h/mL, the bioavailability [8] was 60% and the log10cfu (Salmonella typhimurium [9]) was 1. For the same compound, the AUC(0-inf) (in vivo [10]) was 21300 ng·h/mL, the Vd [11] was 2.02 L/kg and the Activity (Salmonella typhimurium [12]) was “inactive”. It also gave a half-life [13] of 1.73 h, a Tmax [14] of 0.69 h and a log10cfu (Salmonella typhimurium [15]) of 2. For the same compound, the Drug uptake (Columba livia) was 35 mg/kg, the Vd [16] was 0.88 L/kg and the half-life [17] was 2.69 h. For the same compound, the Activity (Salmonella typhimurium [18]) was “inactive”.
